BB579 growth dn: chemicals that inhibit yeast BB579 growth in restrictive medium (lifespan-shortening candidates) | inhibition, % at 10 µM | 140,000 compounds, 0.51% hits | S. cerevisiae BB579 growth, OD615, 48 h;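 active = inhibition above a set limit, 3 SD over the mean compound inhibition, cut at about 44% in these data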
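test system = yeast BB579 (DeaD) | buffer or medium = restrictive CSMM-D medium | doses = single compound dose of 10 µM, 0.25% DMSO final | times = 4 h preincubation and 48 h exposure at 30 °C | technique = culture absorbance at 615 nm | benchmarks = amphotericin B 10 µg/mL, positive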
sEH act: activators of human soluble epoxide hydrolase; purified human sEH enzymatic activity, activator screen; activation, % at 2 µM; 91,000 compounds, 0.04% hits; AID 717; in the data active = activation above about 37%
Target sequence (P34913 whole entry, looked up): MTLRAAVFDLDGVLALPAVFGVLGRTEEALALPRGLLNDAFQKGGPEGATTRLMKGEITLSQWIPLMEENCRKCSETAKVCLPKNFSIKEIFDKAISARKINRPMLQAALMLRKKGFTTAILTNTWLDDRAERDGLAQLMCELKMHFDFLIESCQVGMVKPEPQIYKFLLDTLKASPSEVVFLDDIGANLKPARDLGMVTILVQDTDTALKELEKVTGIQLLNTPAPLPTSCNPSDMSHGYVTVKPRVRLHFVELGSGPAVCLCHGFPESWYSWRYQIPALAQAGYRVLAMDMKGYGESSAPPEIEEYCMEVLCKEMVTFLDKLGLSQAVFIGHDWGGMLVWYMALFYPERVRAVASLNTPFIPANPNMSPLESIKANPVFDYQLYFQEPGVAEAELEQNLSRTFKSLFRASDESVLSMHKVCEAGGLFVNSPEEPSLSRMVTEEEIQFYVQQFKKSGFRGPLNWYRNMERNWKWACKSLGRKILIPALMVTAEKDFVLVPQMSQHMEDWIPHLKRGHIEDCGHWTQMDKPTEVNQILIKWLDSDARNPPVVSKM
SDO1 yeast rescue: compounds rescuing growth of sdo1-depleted yeast, bone marrow failure model; S. cerevisiae sdo1-depleted JHY4D growth rescue, OD600 30 h; hits give high values; pdr5 snq2 efflux-pump mutant strain; z-score at 10 µM; 140,000 compounds, 0.21% hits; AID 817;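 active = z-score above 3 at both the 24 hr and the 30 hr optical density reads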;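 also: z-score against mean and SD of all compound wells on the same plate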
Measles CPE: protection of cells from measles virus. Measles virus-infected cells, CPE protection, absorbance. protection (pct of control), % at 4 µM. 140,000 compounds, 1.5% hits. AID 841; in the data active = protection mostly above about 24%, no sharp cut-off; inactive = mostly below about 26%
Yeast life ext: yeast lifespan extension | 130,000 compounds, 0.68% hits | inhibition of the nicotinamide effect, % at 10 µM | S. cerevisiae growth with nicotinamide, OD615; deaD strain in restrictive glucose medium;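 active = inhibition above a set limit, placed 3 SD over the median of all compounds, cut at about 26% in these data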;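 also: 0% = nicotinamide-treated wells and 100% = cells grown without nicotinamide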
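Assay system: engineered S. cerevisiae DeaD replicative-lifespan strain, galactose-grown log-phase cells; Buffer or medium: CSMM-D glucose medium, restrictive; Probe or stimulus: nicotinamide 1.5 mM; Compound: single dose 10 µM compound, 0.25% DMSO; Schedule: 4 h preincubation then 48 h treatment at 30 °C; Technique: OD615 measurement.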
sEH inh: blocks human soluble epoxide hydrolase activity. P34913. recombinant human sEH enzymatic activity assay. inhibition, % at 2 µM. 91,000 compounds, 0.34% hits. AID 707; in the data active = inhibition above about 80%
* hit, by the source's call. An excerpt weighted towards active compounds, which were near 3% of everything screened.

CCOC(=O)C1CCCCN1C(=O)CCc1c(C)nc2cc(-c3ccccc3)nn2c1C (stereo not drawn) was read as BB579 growth dn 48*, SDO1 yeast rescue -1.8, Measles CPE 2 and Yeast life ext 10.
`CN1C(=O)C(Cl)(Cl)C(=O)c2ccccc21` gave BB579 growth dn -47, SDO1 yeast rescue 0.49, Measles CPE 5 and Yeast life ext 47*.
Oc1c(Br)cc(Cl)cc1C=Nc1ccccc1Br was read as BB579 growth dn 65*, SDO1 yeast rescue -0.02, Measles CPE 28 and Yeast life ext 16.
c1cncc(-c2nnc(-c3cccnc3)nn2)c1 was read as BB579 growth dn 53*, sEH act 4, SDO1 yeast rescue -0.48, Measles CPE 2, Yeast life ext 5 and sEH inh -6.
For O=C(NCc1ccco1)c1cc(C(=O)C2CCCCC2)c[nH]1 the results were BB579 growth dn -56, sEH act -24, SDO1 yeast rescue 0.09, Measles CPE 15, Yeast life ext 96* and sEH inh 26.
Screening CCC(CC)NC(=O)CO/N=C/c1ccccc1OC(F)F returned BB579 growth dn -19, SDO1 yeast rescue 0.07, Measles CPE 17 and Yeast life ext 1.
For COc1cccc(-c2csc(N3CCN(C(=O)NC45CC6CC(CC(C6)C4)C5)CC3)n2)c1 the results were BB579 growth dn -45, sEH act -81, SDO1 yeast rescue -0.93, Measles CPE 21 and sEH inh 82*.
CCc1ccc(C2CC(c3ccc(Cl)cc3)=NNC2=O)cc1 (stereo not drawn) was read as BB579 growth dn -4, sEH act 1, SDO1 yeast rescue -1.8, Measles CPE 3, Yeast life ext -10 and sEH inh -1.
`CC1CCC2(CC1)NC(=S)N(c1ccccc1)N2` (stereo not drawn) gave BB579 growth dn 69*, sEH act -2, SDO1 yeast rescue 0.11, Measles CPE 0, Yeast life ext -14 and sEH inh -4.
`CCOC(=O)c1ccc(CC2S/C(=C(\C#N)C(C)=O)NC2=O)cc1` (stereo not drawn) gave BB579 growth dn -55, sEH act -2, SDO1 yeast rescue -0.6, Measles CPE 11, Yeast life ext 20 and sEH inh 4.
For O=C(O)CC/C(=N\Nc1ccc(S(=O)(=O)N2CCCC2)cc1[N+](=O)[O-])c1cccs1 the results were BB579 growth dn -21, sEH act 6, SDO1 yeast rescue 0.68, Measles CPE 5, Yeast life ext -13 and sEH inh -5.
CC12CCC(C(=O)Nc3ccccc3)(C(Br)C1=O)C2(C)C (stereo not drawn) was read as BB579 growth dn -34, SDO1 yeast rescue 1.1, Measles CPE 3 and Yeast life ext 10.
Cc1ccc(C(=O)NC(=S)NNC(=O)c2ccccc2[N+](=O)[O-])cc1 was read as BB579 growth dn -23, sEH act -1, SDO1 yeast rescue 0.49, Measles CPE 22 and sEH inh 6.
`O=[N+]([O-])c1cc(S(=O)(=O)N2CCCC2)ccc1N/N=C/c1ccccn1` gave BB579 growth dn -22, SDO1 yeast rescue -0.33, Measles CPE 5 and Yeast life ext 2.
Screening Cc1ccc(-c2cc(C)nc3ncnn23)cc1 returned BB579 growth dn -4, sEH act -4, SDO1 yeast rescue -0.67, Measles CPE 47*, Yeast life ext -9 and sEH inh 1.
For CN1OC(c2ccccc2)=C(CO)C1c1ccccc1 (stereo not drawn) the results were BB579 growth dn -34, SDO1 yeast rescue 0.12, Measles CPE 7 and Yeast life ext 51*.
For CCOc1cc(CNCCO)cc(Br)c1OCc1ccc(Cl)cc1Cl the results were BB579 growth dn 96*, sEH act -4, SDO1 yeast rescue -2.3, Measles CPE 6, Yeast life ext -36 and sEH inh 6.
For COc1ccc(-n2nnnc2-c2ccccc2)cc1 the results were BB579 growth dn -10, sEH act -6, SDO1 yeast rescue 0.4, Measles CPE 3, Yeast life ext -8 and sEH inh 6.
For Cc1nn(-c2ccccc2)c2sc(C(=O)O)cc12 the results were BB579 growth dn 50*, SDO1 yeast rescue 0.16, Measles CPE 29 and Yeast life ext -26.
CC([NH2+][O-])C(C)(C)NO (stereo not drawn) was read as BB579 growth dn -14, sEH act 20, SDO1 yeast rescue 0.3, Measles CPE 33, Yeast life ext 6 and sEH inh -16.
COC(=O)c1cc2c(s1)-c1ccccc1OC2 was read as BB579 growth dn -19, sEH act 44*, SDO1 yeast rescue -0.43, Measles CPE 17, Yeast life ext -13 and sEH inh -38.
Screening COC(=O)c1ccc(Cn2c(O)c(N=O)c3ccccc32)o1 returned BB579 growth dn -10, SDO1 yeast rescue -0.1, Measles CPE 66* and Yeast life ext -2.
Cc1cc(C(=O)Cn2nnc3ccccc3c2=O)c(C)n1-c1ccccc1F was read as BB579 growth dn 0, sEH act -16, SDO1 yeast rescue -1.6, Measles CPE 97*, Yeast life ext 12 and sEH inh 18.
Cc1ccc(Cn2c(C(=O)NCCCN3CCOCC3)cc3sccc32)cc1 was read as BB579 growth dn -59, SDO1 yeast rescue -1.1, Measles CPE 4 and Yeast life ext -1.
For O=C(Cn1cnc2ccccc21)N/N=C/c1ccccc1[N+](=O)[O-] the results were BB579 growth dn 11, SDO1 yeast rescue 0.45, Measles CPE 30 and Yeast life ext -3.
Screening CCOC(=O)CCCNC(=O)COc1ccccc1C#N returned BB579 growth dn -11, SDO1 yeast rescue 0.31, Measles CPE 5 and Yeast life ext 66*.
`CC(NS(C)(=O)=O)C(c1cccs1)N1CCN(C)CC1` (stereo not drawn) gave BB579 growth dn -26, SDO1 yeast rescue 0.37, Measles CPE 17 and Yeast life ext -7.
Screening O=C(NC1CCCCC1)NC1CC2CCC(C1)N2C(=O)NC1CCCCC1 (stereo not drawn) returned BB579 growth dn -3, sEH act -71, SDO1 yeast rescue 1.3, Measles CPE 25*, Yeast life ext -11 and sEH inh 71.
For CCCOc1ccc(-c2csc(NC(=O)CN3C(=O)CCC3=O)n2)cc1 the results were BB579 growth dn -8, SDO1 yeast rescue -0.98, Measles CPE 14 and Yeast life ext -1.

Screening data deposited in PubChem by several laboratories.
